Source: PubChem BioAssay
Calls of active or inactive are those of the source.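 How the source made its calls, unless noted: active means fluorescence slope higher than the sample average by over 3 SD (cut at about -0.22 in these data, passing the limit was not always enough); inactive means the rest.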

Columns and labels:
[1] = inhibitors of TNFa-induced NFkB p65 translocation, primary screen, imaging, HUVEC, MLSMR starter and 10KST1 sets (AID 438;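 active means inhibition above 20% together with a positive visual image hit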;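 further: compound added about 3h40 before a 20 min TNFalpha stimulation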;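 on inhibition: signal is the nuclear over cytoplasmic p65 intensity ratio per well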); details: HUVEC TNFa-induced p65 nuclear translocation; cell count: measured here: nuclei count (cytotoxicity indicator), at 2.08 µM; inhibition: at 2 µM, stronger effect = higher value, 0% TNFa-plus-vehicle, 100% no-TNFa wells
[2] = reduction of polyQ htt aggregates in cells – imaging, exon1htt(103Q)mCFP cells, high-content imaging, primary screen (AID 483;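 active means visual image review flags a hit and inhibition of aggregation exceeds 20%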;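 further: compound exposure lasted 3 days before fixation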;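 on nuclei count: percent of the per-plate median nuclei count of sample wells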); details: exon1htt(103Q)mCFP cell line, aggregate imaging, at 2 µM; inhibition of aggregation: stronger effect = higher value; nuclei count: measured here: cell count, toxicity
[3] = endothelial E-selectin expression blockers – imaging, HUVEC, immunofluorescence, MLSMR starter and 10KST1 sets, primary screen (AID 487;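 active means visually confirmed hit in the image check and inhibition above 20%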;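 on inhibition: signal is fraction of cell area covered by stained E-selectin grains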;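 on nuclei count: 100% = median nuclei count of all wells on the same plate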); details: HUVEC TNFalpha-induced E-selectin immunofluorescence imaging, at 2 µM; inhibition: stronger effect = higher value; nuclei count: measured here: cell number, toxicity
[4] = biological target: Voltage-gated potassium channel subunit beta-2 (Rattus norvegicus) (UniProt P62483); experiment: inhibitors of rat Kvbeta2 reductase activity – biochemical, NADPH fluorescence, primary screen (AID 622); details: recombinant KvBeta, 4-cyanobenzaldehyde reduction, at 10 µM, stronger effect = higher value;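 further: slope of raw intensity against log time taken from 70 to 1610 s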
Chain of Voltage-gated potassium channel subunit beta-2 (Rattus norvegicus) (P62483 whole entry, looked up): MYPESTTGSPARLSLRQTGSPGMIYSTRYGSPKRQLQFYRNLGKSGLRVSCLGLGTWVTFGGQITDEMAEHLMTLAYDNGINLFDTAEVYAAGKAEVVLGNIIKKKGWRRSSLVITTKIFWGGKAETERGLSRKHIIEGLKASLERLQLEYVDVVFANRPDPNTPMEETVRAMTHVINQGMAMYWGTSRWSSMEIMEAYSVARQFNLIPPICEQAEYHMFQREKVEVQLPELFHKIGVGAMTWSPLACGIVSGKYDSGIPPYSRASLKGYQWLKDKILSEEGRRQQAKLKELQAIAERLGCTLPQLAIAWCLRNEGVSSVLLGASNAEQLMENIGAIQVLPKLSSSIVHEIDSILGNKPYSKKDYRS

[5] = biological target: Voltage-gated potassium channel subunit beta-2 (Rattus norvegicus) (UniProt P62483); experiment: enhancers of rat Kvbeta2 NADPH turnover – biochemical, NADPH fluorescence, primary screen (AID 623;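 active means NADPH fluorescence slope more negative than the mean of all samples by about 3 SD, 99.7% confidence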;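 further: fluorescence intensity change per second fitted from 20 to 320 s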); details: Recombinant KvBeta, NADPH fluorescence decrease slope, 10 min; at 10 µM; stronger effect = lower value
[6] = biological target: Alpha-2C adrenergic receptor (Homo sapiens) (UniProt P18825); experiment: compounds altering alpha2C-coupled GIRK flux – cell-based, HEK293 alpha2C/GIRK1/2, thallium flux, primary screen (AID 624;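 active means fluorescence slope after compound addition differing from the mean of all screened samples at 99.7% confidence, in either direction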;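 further: slope of fluorescence ratio to pre-addition baseline per second over 15 to 24 s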); details: thallium flux BTC fluorescence, at 10 µM, actives lie on both sides
Chain of Alpha-2C adrenergic receptor (Homo sapiens) (P18825 whole entry, looked up): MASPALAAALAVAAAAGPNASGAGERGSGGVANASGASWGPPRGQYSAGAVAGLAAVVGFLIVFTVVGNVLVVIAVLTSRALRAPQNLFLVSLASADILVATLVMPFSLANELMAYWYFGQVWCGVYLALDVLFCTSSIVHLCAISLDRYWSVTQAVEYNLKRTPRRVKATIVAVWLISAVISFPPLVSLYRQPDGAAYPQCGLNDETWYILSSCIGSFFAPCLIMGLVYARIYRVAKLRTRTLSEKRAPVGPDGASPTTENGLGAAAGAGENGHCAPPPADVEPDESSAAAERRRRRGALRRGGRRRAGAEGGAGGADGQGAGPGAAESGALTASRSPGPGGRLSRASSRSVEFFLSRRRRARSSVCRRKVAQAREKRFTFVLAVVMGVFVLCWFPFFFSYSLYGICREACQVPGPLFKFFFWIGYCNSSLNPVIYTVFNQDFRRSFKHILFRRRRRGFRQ

[7] = inhibitors of larval lipid processing in zebrafish, primary screen, whole organism, PED6 fluorescence, gall bladder and intestine (AID 686;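 active means a full or partial loss of lipid-probe fluorescence in the fish gall bladder, intestine or both, judged by eye; inactive means no fluorescence loss, or compound toxic to the fish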;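 further: larvae 5 to 7 days old with five fish per well; signal comes from phospholipase A2 cleavage of quenched PED6 carried via bile; overnight exposure to compound and PED6 before scoring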); details: Zebrafish larvae PED6 lipid processing, fluorescence scoring; screened at 20 µM (by protocol)
Procedure, shortened: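 System: live zebrafish larvae aged 5-7 days, whole organism; measure: graded gall bladder and intestinal fluorescence inhibition per well; incubation: overnight exposure; reagent: ingested quenched lipid PED6 at 100 nM; signal: By-eye fluorescence microscopy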

[8] = blockers of RIG-like receptor reporter activation – cell-based, Sendai virus stimulus, luciferase, 10K MLSCN set, TLR/RLR signaling modifier project, primary screen (AID 602276;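 active means inhibition at or above 50% at 10 µM; inactive means inhibition below 50%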;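 further: firefly luciferase from ISG56 promoter only with Renilla not read in this screen; 0% = Sendai virus plus DMSO and 100% = medium plus DMSO without virus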); details: HEK293 RL24 IRF3 luciferase reporter, at 10 µM, stronger effect = higher value
[9] = TLR3 IRF3 reporter activation blockers – cell-based, poly I:C stimulus, luciferase, 10K MLSCN set, primary screen (AID 602277;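 active means inhibition of the reporter signal at or above 50%; inactive means inhibition below 50%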); details: HEK293-TLR3 RL24 IRF3 luciferase reporter, at 10 µM, stronger effect = higher value
[10] = biological target: Muscarinic acetylcholine receptor M4 (Homo sapiens) (UniProt P08173); experiment: M4-linked GIRK flux change, two-sided – cell-based, HEK293 M4/GIRK, thallium flux, BTC-AM, M4 allosteric agonist project, primary screen (AID 625;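 active means fluorescence slope after compound addition differing from the mean of all tested samples at 99.7% confidence, mostly higher but some lower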;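 further: thallium influx through GIRK channels coupled to M4 in HEK293 cells with BTC-AM dye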); details: at 10 µM, actives lie on both sides
Chain of Muscarinic acetylcholine receptor M4 (Homo sapiens) (P08173 whole entry, looked up): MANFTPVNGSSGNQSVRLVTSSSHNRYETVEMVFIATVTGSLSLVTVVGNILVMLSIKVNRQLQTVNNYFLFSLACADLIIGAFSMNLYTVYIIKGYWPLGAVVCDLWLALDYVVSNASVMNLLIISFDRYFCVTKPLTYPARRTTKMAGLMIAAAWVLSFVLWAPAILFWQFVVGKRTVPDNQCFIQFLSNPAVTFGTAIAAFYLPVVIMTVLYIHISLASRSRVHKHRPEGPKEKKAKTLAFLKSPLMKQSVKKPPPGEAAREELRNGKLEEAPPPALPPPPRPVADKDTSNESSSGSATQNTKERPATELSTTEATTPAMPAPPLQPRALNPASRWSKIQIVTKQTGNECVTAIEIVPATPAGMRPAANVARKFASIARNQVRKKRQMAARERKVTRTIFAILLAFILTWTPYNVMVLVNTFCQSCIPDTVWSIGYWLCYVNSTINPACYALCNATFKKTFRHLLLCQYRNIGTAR
Procedure, shortened: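 Material: M4/GIRK1/GIRK2 stable HEK293 cell line. Medium: pH 7.3 thallium assay buffer. Dosing: single compound concentration, 10 µM final. Schedule: 1 h dye loading, 2 min kinetic read. Measured by: kinetic fluorescence with BTC-AM dye. Read-out: post-addition slope, 15–24 s, of baseline-normalized fluorescence. Benchmarks: carbachol and DMSO controls.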

Row | SMILES | cell count [1] | inhibition [1] | inhibition of aggregation [2] | nuclei count [2] | inhibition [3] | nuclei count [3] | fluorescence slope [4] | NADPH fluorescence slope [5] | slope [6] | outcome [7] | inhibition [8] | inhibition [9] | fluorescence slope [10]
1 | CCn1c(=N)n(CC(=O)c2ccco2)c2ccccc21 | 407 | -11.8% (inactive) | 22.6% (inactive) | 68% | 52.9% (active) | 83.4% | -0.391 (inactive) | -5.5e-05 (inactive) | 0.00452 (inactive) | inactive | 4.56% (inactive) | 2.85% (inactive) | –
2 | Cc1ccc(S(=O)(=O)N2CCN(C(=O)N3CCOCC3)C2C)cc1 (centres undefined) | 469 | 7.3% (inactive) | 12.7% (inactive) | 102% | -48.1% (inactive) | 108% | -0.439 (inactive) | -5.1e-05 (inactive) | 0.00556 (inactive) | inactive | 11.8% (inactive) | 45.8% (inactive) | –
3 | COC(=O)c1cccc(NC(=O)CN2CCN(Cc3ccccc3)CC2)c1 | 382 | -6.1% (inactive) | -15.3% (inactive) | 124% | -28.9% (inactive) | 121% | -0.372 (inactive) | -9.8e-07 (inactive) | 0.0056 (inactive) | inactive | 12.8% (inactive) | 14.9% (inactive) | –
4 | N#CC1=C(N)N2C(=C(C#N)C13CCCCC3)SC1CCCCC12O (centres undefined) | 322 | 11.4% (inactive) | 3.6% (inactive) | 91.5% | -4.6% (inactive) | 116% | -0.405 (inactive) | 1.2e-05 (inactive) | 0.00499 (inactive) | inactive | 19% (inactive) | 24.3% (inactive) | –
5 | Cc1ccc(S(=O)(=O)NCC(=O)OCC(=O)Nc2ncc(Cl)cc2Cl)cc1 | 412 | -0.4% (inactive) | -19.2% (inactive) | 115% | -42.3% (inactive) | 114% | -0.465 (inactive) | -4.6e-05 (inactive) | 0.00472 (inactive) | inactive | 17.2% (inactive) | 25.7% (inactive) | –
6 | CCN(CC)S(=O)(=O)c1ccc2c(c1)nc(SCn1nnc3ccccc3c1=O)n2CC | 765 | 6% (inactive) | 6.8% (inactive) | 94.2% | -114% (inactive) | 129% | -0.433 (inactive) | -6.2e-05 (inactive) | 0.00509 (inactive) | inactive | 15.4% (inactive) | 11.9% (inactive) | –
7 | Cc1ccc(S(=O)(=O)N2CCN(C(=O)CSc3nc4ccccc4c(=O)[nH]3)CC2)c(C)c1 | 541 | -30.9% (inactive) | -12.7% (inactive) | 113% | -13.1% (inactive) | 130% | -0.331 (inactive) | 1.8e-05 (inactive) | 0.00493 (inactive) | inactive | 8.86% (inactive) | 4.21% (inactive) | –
8 | COc1ccc(CCN2C(=O)CC(N3CCN(S(=O)(=O)c4ccccc4)CC3)C2=O)cc1 (centres undefined) | 666 | 11.3% (inactive) | 19.5% (inactive) | 106% | 69.9% (active) | 110% | -0.483 (inactive) | -8.5e-06 (inactive) | 0.0045 (inactive) | inactive | 11.6% (inactive) | 6.07% (inactive) | –
9 | O=C(CCC(=O)OCC(=O)c1ccccc1)NC1CCCCC1 | 449 | 1.2% (inactive) | 1.6% (inactive) | 95% | 30.3% (inactive) | 112% | -0.356 (inactive) | -6.3e-05 (inactive) | 0.00794 (inactive) | inactive | -0.183% (inactive) | 97.3% (active) | –
10 | Cc1ccc(C)c(-c2nc3ccc(N)cc3[nH]2)c1 | 340 | 3.9% (inactive) | 30.3% (inactive) | 77.7% | -114% (inactive) | 100% | -0.0465 (active) | -3.5e-05 (inactive) | – | – | 15.4% (inactive) | -9.14% (inactive) | 0.00338 (inactive)
11 | CC(Oc1ccc(Br)cc1)C(=O)N1CCc2ccccc21 (centres undefined) | 406 | 6.3% (inactive) | 22.4% (inactive) | 104% | -97.2% (inactive) | 119% | -0.486 (inactive) | 5.9e-05 (inactive) | – | – | -4.76% (inactive) | -9.35% (inactive) | 0.00581 (inactive)
12 | CCCCn1c(CN2CCN(c3cccc(Cl)c3)CC2)nc2c1c(=O)n(C)c(=O)n2C | 581 | 3.4% (inactive) | 10.6% (inactive) | 100% | -3.3% (inactive) | 103% | -0.597 (inactive) | -6.6e-05 (inactive) | – | – | 14.4% (inactive) | -1.69% (inactive) | 0.00321 (inactive)
13 | O=C(CSCc1n[nH]c(=O)[nH]1)NCCOc1cccc(Oc2ccccc2)c1 | 615 | -13% (inactive) | 8.5% (inactive) | 77.7% | -16.1% (inactive) | 105% | -0.417 (inactive) | -6.7e-05 (inactive) | 0.00545 (inactive) | inactive | -14.2% (inactive) | 2.61% (inactive) | –
14 | O=C(CSc1nc2cc(S(=O)(=O)N3CCOCC3)ccc2o1)NC1CCCc2ccccc21 (centres undefined) | 571 | -16.3% (inactive) | -7.6% (inactive) | 89.9% | 36.5% (inactive) | 86.1% | -0.363 (inactive) | -8.5e-05 (inactive) | 0.00378 (inactive) | inactive | 11.5% (inactive) | 99.3% (active) | –
15 | O=C(c1cc(-c2cccs2)on1)N1CCc2ccccc2C1 | 490 | -4.5% (inactive) | -23.8% (inactive) | 106% | -28.9% (inactive) | 96.8% | -0.441 (inactive) | -4.4e-06 (inactive) | – | – | 4.86% (inactive) | -18.5% (inactive) | 0.00464 (inactive)
16 | Cc1cc(-c2ccccc2)nc2cc(C(=O)NCCCn3ccnc3)nn12 | 908 | 6.4% (inactive) | 19.7% (inactive) | 86.1% | -160% (inactive) | 112% | -0.362 (inactive) | 1.5e-05 (inactive) | – | – | 16.4% (inactive) | 25.4% (inactive) | 0.007 (inactive)
17 | O=C(NCC(=O)N(CCc1ccccc1)C(C(=O)NC1CCCC1)c1cccnc1)c1ccco1 (centres undefined) | 464 | 6.5% (inactive) | 2.2% (inactive) | 108% | -126% (inactive) | 141% | -0.493 (inactive) | 1.4e-05 (inactive) | – | – | 7.14% (inactive) | 6.57% (inactive) | 0.00509 (inactive)
18 | O=C(OCC#CCSc1nc2ccccc2o1)c1ccco1 | 541 | 6.7% (inactive) | -4.7% (inactive) | 111% | -7.3% (inactive) | 116% | -0.405 (inactive) | 1.4e-05 (inactive) | – | – | -2.28% (inactive) | -8.72% (inactive) | 0.00568 (inactive)
19 | CC(=O)C1=C(N2CCCCC2)CCC1=O | 431 | 2.3% (inactive) | -14.9% (inactive) | 100% | -0.5% (inactive) | 109% | -0.328 (inactive) | -1.9e-05 (inactive) | – | – | 8.02% (inactive) | 11.2% (inactive) | 0.00689 (inactive)
20 | CCN(c1cccc(C)c1)S(=O)(=O)c1ccc2[nH]c(=O)c(=O)[nH]c2c1 | 415 | 6.2% (inactive) | 7.1% (inactive) | 93.5% | -8.3% (inactive) | 98% | -0.514 (inactive) | -0.000128 (inactive) | – | – | 12.5% (inactive) | 21.6% (inactive) | 0.00491 (inactive)
21 | COc1ccccc1CN(Cc1nc2ccccc2c(=O)[nH]1)C(=O)Nc1ccccc1 | 733 | -6.8% (inactive) | 16.9% (inactive) | 87.7% | -68.2% (inactive) | 134% | -0.49 (inactive) | -4.8e-05 (inactive) | – | – | 3.14% (inactive) | 12.2% (inactive) | 0.0059 (inactive)
22 | O=C(NCc1nnc(SCC(=O)N2CCCCCC2)o1)c1ccco1 | 595 | -15.7% (inactive) | 12.1% (inactive) | 124% | -52.2% (inactive) | 106% | -0.516 (inactive) | -2.1e-05 (inactive) | – | – | 6.86% (inactive) | 11% (inactive) | 0.00384 (inactive)
23 | CCOc1ccc(C(=O)Nc2cc(C)on2)cc1OCC | 372 | -2.3% (inactive) | -2.8% (inactive) | 110% | -61.3% (inactive) | 108% | -0.437 (inactive) | -5.8e-05 (inactive) | – | – | 11.5% (inactive) | 7.31% (inactive) | 0.00551 (inactive)
24 | CCOC(=O)c1cnc(-n2nc(C)cc2C)nc1Nc1ccc(N(C)C)cc1 | 603 | -15.5% (inactive) | 30.6% (inactive) | 84% | -51.8% (inactive) | 88.2% | -0.574 (inactive) | -4.7e-05 (inactive) | – | – | 4.06% (inactive) | 4.11% (inactive) | 0.00563 (inactive)
25 | COC(=O)c1ccccc1NC(=O)c1noc2c1CCC2 | 251 | 0.3% (inactive) | 6.7% (inactive) | 100% | -15.1% (inactive) | 120% | -0.597 (inactive) | -2.5e-05 (inactive) | – | – | 13.1% (inactive) | 22.8% (inactive) | 0.0051 (inactive)
26 | COc1ccc(OC)c(N2Cc3cc(C)c(C)cc3C2)c1 | 561 | -3.1% (inactive) | 0.2% (inactive) | 79.6% | -8.6% (inactive) | 86.7% | -0.476 (inactive) | -6.9e-05 (inactive) | – | – | -3.86% (inactive) | -7.05% (inactive) | 0.00388 (inactive)
27 | CC(OC1=CC(=O)CCC1)C(=O)c1ccccc1 (centres undefined) | 370 | 10.4% (inactive) | 36.6% (active) | 64.2% | 24.1% (inactive) | 72.3% | -0.569 (inactive) | 1.9e-05 (inactive) | – | – | 14.1% (inactive) | 18.3% (inactive) | 0.00642 (inactive)
28 | COc1ccc(N2CCN(c3ncnc4c3cnn4-c3ccc(C)cc3C)CC2)cc1 | 683 | -10.9% (inactive) | -20.3% (inactive) | 117% | -33.1% (inactive) | 98% | -0.558 (inactive) | -4.3e-05 (inactive) | – | – | 5.2% (inactive) | -20.2% (inactive) | 0.00551 (inactive)
